This is a sample that favours compounds with a hit; in the whole collection about 2.7% have one here.
ASAP1 GAP inh: inhibitors of human ASAP1 ArfGAP activity, primary screen, biochemical, fluorescence polarization | Arf-GAP with SH3 domain, ANK repeat and PH domain-containing protein 1 (Homo sapiens), … | ASAP1-stimulated ARF1 GTP hydrolysis, GDP FP detection | inhibition, % at 16.5 µM | hit rate 0.19% among 360,000; in the data active = inhibition above about 25%;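 also: 0% = vehicle with enzyme and substrate and 100% = no enzyme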
Target sequence (Q9ULH1 325-724 limits assumed): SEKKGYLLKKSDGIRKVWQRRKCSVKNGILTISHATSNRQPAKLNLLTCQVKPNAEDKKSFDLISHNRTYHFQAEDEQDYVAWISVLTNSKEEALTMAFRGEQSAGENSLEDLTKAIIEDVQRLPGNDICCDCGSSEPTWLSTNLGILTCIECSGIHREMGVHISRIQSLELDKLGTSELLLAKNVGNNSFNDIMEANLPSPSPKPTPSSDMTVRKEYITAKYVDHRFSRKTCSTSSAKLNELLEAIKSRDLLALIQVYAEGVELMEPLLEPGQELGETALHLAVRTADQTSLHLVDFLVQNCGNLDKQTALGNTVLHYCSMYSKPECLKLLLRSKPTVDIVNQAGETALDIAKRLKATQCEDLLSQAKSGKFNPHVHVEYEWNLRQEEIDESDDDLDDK
pPAFAH inh: pPAFAH enzyme inhibitors, primary screen, biochemical, fluorescence polarization, human. Platelet-activating factor acetylhydrolase (Homo sapiens), Q13093. recombinant pPAFAH, FP-rhodamine probe fluorescence polarization. inhibition, % at 3.39 µM. hit rate 1.5% among 330,000;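 active = inhibition above the mean inhibition across the screen plus 3 SD, cut at about 25% in these data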;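 also: inhibitors block binding of the rhodamine activity-based probe so polarization drops; 0% = enzyme with DMSO and 100% = wells lacking pPAFAH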
PAFAH1B2 FP inh: PAFAH1B2 enzyme inhibitors, primary screen, biochemical, fluorescence polarization, human; Platelet-activating factor acetylhydrolase IB subunit alpha2 (Homo sapiens), P68402; hit rate 1.2% among 340,000; inhibition, % at 3.39 µM; recombinant PAFAH1B2, FP-rhodamine activity probe; AID 492953, 2010;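 active = inhibition above the mean of all tested compounds plus 3 SD, cut at about 24% in these data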;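 also: 0% = enzyme with DMSO and 100% = wells lacking PAFAH1B2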
PAFAH1B3 inh: PAFAH1B3 enzyme inhibitors, primary screen, biochemical, fluorescence polarization, human; Platelet-activating factor acetylhydrolase IB subunit alpha1 (Homo sapiens), Q15102; inhibition, % at 3.39 µM; AID 492972, 2010; hit rate 0.28% among 340,000; recombinant PAFAH1B3, FP-rhodamine probe;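 active = inhibition above the screen-wide average of all tested compounds plus 3 SD, cut at about 25% in these data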;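 also: 0% = enzyme with DMSO only and 100% = wells lacking PAFAH1B3 protein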
PAFAH2 inh: PAFAH2 enzyme inhibitors, primary screen, biochemical, fluorescence polarization, human. recombinant PAFAH2, FP-rhodamine activity probe. hit rate 0.99% among 340,000. AID 492956, 2010. inhibition, % at 3.39 µM. Platelet-activating factor acetylhydrolase 2, cytoplasmic (Homo sapiens), Q99487;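 active = inhibition above the mean over all tested compounds plus 3 SD, cut at about 30% in these data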;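 also: inhibitors block probe labeling of enzyme so polarization drops; 0% = enzyme with DMSO and 100% = wells lacking PAFAH2 protein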
ARFGAP1 inh: inhibitors of rat ARFGAP1 GAP activity, primary screen, biochemical, fluorescence polarization, GDP tracer. Arfgap1-stimulated ARF1 GTP hydrolysis, GDP FP detection. inhibition, % at 16.5 µM. AID 651572, 2012. hit rate 0.26% among 360,000. ADP-ribosylation factor GTPase-activating protein 1 (Rattus norvegicus), Q62848;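 active = inhibition above a per-plate limit, mean inhibition of low control wells plus 3 SD, cut at about 25% in these data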;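 also: 0% = DMSO wells with enzyme and 100% = wells lacking Arfgap1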
Target sequence (Q62848 1-136 limits assumed): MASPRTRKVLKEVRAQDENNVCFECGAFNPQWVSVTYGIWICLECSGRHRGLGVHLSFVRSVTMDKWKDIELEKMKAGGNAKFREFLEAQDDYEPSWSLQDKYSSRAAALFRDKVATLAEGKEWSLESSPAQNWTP
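Replicates: Single well per compound | Assay system: Truncated rat Arfgap1 GAP domain | Control set: No-Arfgap1 wells (100%) versus DMSO full-reaction wells (0%) | Times: Enzyme reaction 120 min at 25 °C after 20 min preincubation | Reagent: Human ARF1(Δ1-17)-GTP substrate | Measured by: Tracer-displacement fluorescence polarization with EDTA stop, 620/688 nm | Measure: Percent inhibition of Arfgap1-stimulated GTP hydrolysis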
An asterisk follows results filed as active; x = no result shown.

SMILES	ASAP1 GAP inh	pPAFAH inh	PAFAH1B2 FP inh	PAFAH1B3 inh	PAFAH2 inh	ARFGAP1 inh
CC(C)C[C@H]1COc2cccc(F)c2S(=O)(=O)N1	9	x	x	x	x	-2
C/C=C/C=C/[C@H]1Cc2cc(O)cc(O)c2O1	x	36*	x	x	x	x
O=C(c1ccc(S(=O)(=O)N2CCCC2)cc1)N1CCCCC1	-8	-1	8	4	8	10
Cc1ccc(C(=O)NCC(=O)OCC(=O)c2ccc(Cl)s2)cc1	8	7	3	4	8	14
CC(C)c1[nH]nc2c1C(c1ccc(F)cc1)N(Cc1ccccc1)C2=O (stereo not drawn)	-12	x	x	x	x	12
Cc1ccccc1OCCC(=O)OCC(=O)NNC(=O)c1cccs1	-2	25*	5	5	-4	4
O=C(O)c1cccc(N2C(=O)/C(=C/c3ccc(SCc4ccc(Cl)cc4)o3)SC2=S)c1	-12	x	34*	15	23	1
CCOc1ccc(NS(=O)(=O)c2ccc(-c3coc(C)n3)cc2)cc1	3	29*	3	10	3	-1
CC(C)[C@@H]1CC[C@@H](C)C[C@H]1OC[B-](F)(F)F	6	x	x	x	x	2
CCCCNC(=O)NC12CC3CC(CC(C3)C1)C2	7	-1	4	-6	7	6
COc1ccc(NC(=O)N/C=C/c2ccco2)cc1	-8	8	6	12	10	2
O=c1cc(CSc2ccc(S(=O)(=O)N3CCCCC3)cn2)nc2sccn12	20	10	25*	9	6	4
O=[N+]([O-])c1cccc(-c2ccc(C(=S)N3CCOCC3)o2)c1	4	4	1	7	10	0
C(=N\n1cnnc1)/c1cccc(OCCOc2ccccc2)c1	7	1	28*	3	4	-1
CC12CC3CC(C)(C1)CC(C(=O)Nc1nncs1)(C3)C2	0	3	28*	-1	-8	-7
CCn1cnc2cc(NCc3ccc(Cl)cc3)ccc21	-26	-1	32*	3	-3	-1
CC1(C)Nc2ccc(O)cc2-c2c1ssc2=S	8	26*	3	7	10	-7
CCN=C1NC(c2ccc(C(F)(F)F)cc2)C(C(=O)OC)=C(C)N1Cc1ccccc1C(F)(F)F (stereo not drawn)	-2	x	x	x	x	8
CCCCOCC1CN(CCCC)S(=O)(=O)c2c(NCc3cc(OC)c(OC)c(OC)c3)cccc2O1 (stereo not drawn)	-11	x	x	x	x	-7
O=C(COC(=O)c1cncc(Br)c1)NCc1ccccc1Cl	-7	2	2	7	6	2
O=C(NCCC1=CCCCC1)C1CCCN(S(=O)(=O)c2cnc[nH]2)C1 (stereo not drawn)	-8	6	26*	0	1	2
O=C(/C=C(\Nc1ccc(Br)c(F)c1)c1ccccc1)c1ccccc1	5	x	x	x	x	-13
O=C(Nc1cccc2nsnc12)c1cc2c(cc1Cl)Sc1nccn1S2(=O)=O	-9	x	3	7	15	9
COC(=O)[C@]12C[C@H](CC(=O)N3CCOCC3)C(=O)N(Cc3ccccc3)C1=C[C@H](C(C)(C)C)O[C@@H]2C	5	x	x	x	x	1
CCOC(=O)C1=CCN(S(=O)(=O)c2ccc(Cl)cc2)C1c1ccc(Cl)c(Cl)c1 (stereo not drawn)	-10	x	x	x	x	-1
SMILES	ASAP1 GAP inh	pPAFAH inh	PAFAH1B2 FP inh	PAFAH1B3 inh	PAFAH2 inh	ARFGAP1 inh
O=C(O)C1=C[C@H](c2ccc(C(F)(F)F)cc2)C[C@H](OCc2ccc(CO)cc2)O1	0	2	40*	3	6	-1
O=C(Oc1ccc2ccc(=O)oc2c1)C1CCCCC1	-3	4	-1	0	3	-7
COc1cccc(CN(C)C(=O)c2cc(S(=O)(=O)NC3CCCCC3)ccc2C)c1	-14	34*	7	-1	10	-10
Nc1ccc(F)c(CN2CCN(c3ncc(Cc4ccccc4)cn3)CC2)c1	10	x	x	x	x	-5
COc1ccc(-c2cc(NC(=O)Cc3c[nH]c4ccccc34)ccc2Nc2cccnc2)cc1F	14	x	x	x	x	15
CCCCn1c(SCC(=O)NCc2ccc3c(c2)OCO3)nnc1C(CC)N(C)C (stereo not drawn)	-1	x	0	-3	2	-12
COc1ccc(C2=Cc3ccccc3C(CC(=O)C3CC3)N2c2ccc(C#CCCO)cc2)cc1 (stereo not drawn)	4	x	x	x	x	-1
COC(=O)/C=C1\OC(C)c2ccccc21 (stereo not drawn)	-4	x	x	x	x	5
O=C(N[C@H](Cc1ccccc1)C(=O)N1CCCN(Cc2ccccc2F)CC1)[C@H]1O[C@@H](n2ccc(=O)[nH]c2=O)[C@H](O)[C@@H]1O	6	x	x	x	x	5
CCOC(=O)[C@@H]1CSCCS(=O)(=O)N1C(=O)[C@H](CCSC)NC(=O)OC(C)(C)C	-7	x	x	x	x	10
Cc1nnc(-c2cccc(Br)c2)c2cn(-c3ccccc3)nc12	12	25*	6	7	-6	-1
CC(=O)N1CCN(c2nc3ccc([N+](=O)[O-])cc3s2)CC1	4	-2	-1	-4	2	4
Cc1ccc(SCc2ccc(C(=O)Nc3cc([N+](=O)[O-])ccc3C)cc2)cc1	7	7	29*	8	0	1
CCc1nc2c(OCc3cccc(Cl)c3)cccn2c1N(C)C(C)=O	8	x	x	x	x	-2
CC(C)(C)S(=O)(=O)N1C[C@@H]2C(=C(CCO)C[C@@H]3C(=O)N(c4ccccc4)C(=O)[C@@H]32)[C@H]1CCO	-6	x	x	x	x	-1
CCCc1nc2c(C)cc(Br)cn2c1Cc1ccccc1OC	0	x	x	x	x	2
CCN(CC)c1ccc(/C=C2\C(=O)c3ccc(C(=O)O)cc3C2=O)cc1	-17	28*	1	-20	20	-12
Cc1ccc(C(=O)OCC(=O)NC(C)C2CC3CCC2C3)cc1N (stereo not drawn)	4	30*	7	7	84*	-2
O=C(N1CCOCC1)N1CCN(S(=O)(=O)c2ccc(Cl)cc2)C1	-15	-6	26*	4	-2	7
O=C(N/N=C/c1ccc(O)cc1)c1cc(-c2ccc3c(c2)OCO3)n[nH]1	25	1	0	-6	0	26*

Bioassay records deposited in PubChem BioAssay by The Scripps Research Institute Molecular Screening Center.
